Experimental data reported in ChEMBL document CHEMBL4428073, “Design, Synthesis, and Bioactivation of O-Glycosylated Prodrugs of the Natural Nitric Oxide Precursor N(ω)-Hydroxy-l-arginine” (J Med Chem, 2016).
Values belong to the molecule of their own block, whether it stands above or below them. Active and inactive are the calls of the source. No cut-off for these calls is given here.

Legend:
[1] = biological target: T1, Nitric oxide synthase, inducible (Mus musculus, UniProt P29477); experiment: Prodrug activation in LPS-stimulated mouse […] cells assessed as iNOS-mediated Nomega-hydroxy-L-arginine formation by measuring increase in NO release at 1 mM incubated for 2.5 hrs in presence of NOS inhibitor L-NAME by Hoechst 33342/DAF-FM-DA staining based fluorescence microscopic analysis; settings: 1000 µM
T1 sequence (P29477 whole entry): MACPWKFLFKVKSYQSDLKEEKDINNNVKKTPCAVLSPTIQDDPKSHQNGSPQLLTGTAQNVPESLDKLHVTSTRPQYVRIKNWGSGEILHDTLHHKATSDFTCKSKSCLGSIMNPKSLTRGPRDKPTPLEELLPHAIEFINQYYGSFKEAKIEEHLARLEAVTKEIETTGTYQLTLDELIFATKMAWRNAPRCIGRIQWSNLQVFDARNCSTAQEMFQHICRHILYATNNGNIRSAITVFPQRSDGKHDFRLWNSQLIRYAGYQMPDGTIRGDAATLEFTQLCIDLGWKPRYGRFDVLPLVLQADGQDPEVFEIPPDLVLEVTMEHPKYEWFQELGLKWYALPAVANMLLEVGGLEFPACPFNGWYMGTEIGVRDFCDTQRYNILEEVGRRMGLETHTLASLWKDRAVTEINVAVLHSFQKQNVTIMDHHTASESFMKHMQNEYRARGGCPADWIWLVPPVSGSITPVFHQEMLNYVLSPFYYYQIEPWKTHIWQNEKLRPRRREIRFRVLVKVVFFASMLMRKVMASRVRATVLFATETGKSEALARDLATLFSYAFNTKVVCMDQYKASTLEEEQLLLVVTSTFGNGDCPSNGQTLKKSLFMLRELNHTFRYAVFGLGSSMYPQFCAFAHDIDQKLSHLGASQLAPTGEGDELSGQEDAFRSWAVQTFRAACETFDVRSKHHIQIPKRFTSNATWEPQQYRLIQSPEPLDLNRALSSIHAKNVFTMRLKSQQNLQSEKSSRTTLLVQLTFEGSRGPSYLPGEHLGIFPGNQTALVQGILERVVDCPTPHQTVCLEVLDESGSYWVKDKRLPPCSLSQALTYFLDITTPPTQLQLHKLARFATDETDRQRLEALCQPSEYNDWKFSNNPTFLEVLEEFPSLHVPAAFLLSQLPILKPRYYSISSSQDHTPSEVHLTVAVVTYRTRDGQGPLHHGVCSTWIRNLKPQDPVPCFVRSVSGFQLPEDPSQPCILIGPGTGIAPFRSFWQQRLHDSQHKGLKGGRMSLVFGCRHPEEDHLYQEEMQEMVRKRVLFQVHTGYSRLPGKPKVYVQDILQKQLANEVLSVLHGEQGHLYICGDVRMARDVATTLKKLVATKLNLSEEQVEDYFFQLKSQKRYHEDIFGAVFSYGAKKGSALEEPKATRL
Outline: (§1)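 Washed into arginine/lysine-free DMEM with 2% FBS. Compound 1 mM final from DPBS++ stock, 150 min (L-NAME co-incubated where stated). Then 5 µM DAF-FM-DA plus 10 µM Hoechst 15 min. Six images per well, triplicate wells. Cell-normalized intensity minus DPBS++ control, scaled to reference substrate = 100%. Mean ± SEM.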

[2] = biological target: T1, Nitric oxide synthase, inducible; experiment: Prodrug activation in LPS-stimulated mouse […] cells assessed as iNOS-mediated Nomega-hydroxy-L-arginine formation by measuring increase in NO release at 1 mM incubated for 2.5 hrs by Hoechst 33342/DAF-FM-DA staining based fluorescence microscopic analysis; settings: 1000 µM; outline: as §1
[3] = Chemical stability in 10 mM potassium phosphate buffer at 250 uM at pH 2 incubated up to 24 hrs at 37 degC by HPLC analysis; format: physicochemical; settings: pH 2, 24 h
Outline: (§2)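 Compound at 250 µM in 10 mM potassium phosphate buffer at pH 2.0, 7.4 or 9.0, 37 °C. Samples taken at 3, 6 and 24 h, diluted 1:1 with 100 mM potassium phosphate pH 7.4. Analysed by HPLC after o-phthalaldehyde derivatization: RP18 column at 37 °C, fluorescence detection (ex 338 nm, em 425 nm).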

[4] = Chemical stability in 10 mM potassium phosphate buffer at 250 uM at pH 7.4 incubated up to 24 hrs at 37 degC by HPLC analysis; format: physicochemical; settings: pH 7.4, 24 h; outline: as §2
[5] = Chemical stability in 10 mM potassium phosphate buffer at 250 uM at pH 9 incubated up to 24 hrs at 37 degC by HPLC analysis; format: physicochemical; settings: pH 9, 24 h; outline: as §2
[6] = biological target: Beta-galactosidase (Escherichia coli, UniProt Q8VNN2); experiment: Prodrug activation assessed as recombinant Escherichia coli beta-galactosidase-mediated Nomega-hydroxy-L-arginine formation at 500 uM measured up to 150 mins by HPLC analysis; settings: 2.5 h
Sequence of Beta-galactosidase (Q8VNN2 whole entry): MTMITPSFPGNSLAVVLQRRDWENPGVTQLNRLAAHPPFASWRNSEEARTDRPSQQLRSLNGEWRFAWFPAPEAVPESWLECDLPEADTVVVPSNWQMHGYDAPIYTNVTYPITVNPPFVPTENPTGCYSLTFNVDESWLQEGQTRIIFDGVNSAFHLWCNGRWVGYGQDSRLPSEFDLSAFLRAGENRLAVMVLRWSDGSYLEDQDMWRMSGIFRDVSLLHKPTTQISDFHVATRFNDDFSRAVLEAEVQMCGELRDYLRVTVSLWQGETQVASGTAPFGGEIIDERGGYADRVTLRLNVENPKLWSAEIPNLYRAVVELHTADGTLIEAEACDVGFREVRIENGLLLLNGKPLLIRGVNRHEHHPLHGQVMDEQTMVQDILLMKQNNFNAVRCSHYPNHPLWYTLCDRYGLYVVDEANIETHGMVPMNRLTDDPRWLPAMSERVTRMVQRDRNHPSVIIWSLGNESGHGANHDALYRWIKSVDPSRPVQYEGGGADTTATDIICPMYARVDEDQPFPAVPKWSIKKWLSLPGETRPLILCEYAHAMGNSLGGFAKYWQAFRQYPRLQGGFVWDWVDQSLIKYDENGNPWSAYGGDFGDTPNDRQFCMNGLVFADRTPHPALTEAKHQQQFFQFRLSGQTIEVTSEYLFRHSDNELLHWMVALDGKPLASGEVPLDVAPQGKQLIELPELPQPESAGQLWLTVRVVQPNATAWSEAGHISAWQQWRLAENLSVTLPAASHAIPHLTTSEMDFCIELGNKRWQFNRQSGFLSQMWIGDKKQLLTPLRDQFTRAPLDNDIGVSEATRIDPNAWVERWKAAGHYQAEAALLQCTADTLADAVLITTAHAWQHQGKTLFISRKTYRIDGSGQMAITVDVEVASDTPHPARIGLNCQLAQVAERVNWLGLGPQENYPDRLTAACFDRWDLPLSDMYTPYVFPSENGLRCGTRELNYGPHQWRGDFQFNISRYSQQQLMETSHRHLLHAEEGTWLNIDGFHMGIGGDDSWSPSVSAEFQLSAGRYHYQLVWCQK
Outline: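 Recombinant E. coli β-galactosidase (25 U/mL) pre-incubated 3 min at 37 °C in 50 mM triethanolamine pH 7.0, then prodrug added at 500 µM. Samples at 0, 15, 45, 90 and 150 min stopped with ice-cold MeOH, centrifuged and analysed by o-phthalaldehyde/fluorescence HPLC. No-enzyme controls included.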

[7] = Prodrug activation assessed as almond beta-glucosidase-mediated Nomega-hydroxy-L-arginine formation at 500 uM measured up to 150 mins by HPLC analysis; settings: prunus dulcis, 2.5 h
Outline: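 β-Glucosidase (recombinant, almond; 33 U/mL) pre-incubated 3 min at 37 °C in 50 mM triethanolamine pH 7.0. Reaction started with prodrug (500 µM). Aliquots at 0, 15, 45, 90 and 150 min quenched with equal volume ice-cold MeOH, then centrifuged. Supernatant analysed by o-phthalaldehyde/fluorescence HPLC. No-enzyme controls run alongside. Mean ± SD, n = 2-3.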

[8] = Prodrug activation assessed as porcine liver carboxylesterase/recombinant Escherichia coli beta-galactosidase-mediated Nomega-hydroxy-L-arginine formation by measuring NO release at 500 uM preincubated for 150 mins followed by recombinant mouse iNOS and NADPH addition incubated for 30 mins followed by LDH and sodium pyruvate addition measured after 15 mins by Griess assay; settings: 0.5 h
[9] = Half life in 10 mM potassium phosphate buffer at 250 uM at pH 7.4 at 37 degC by HPLC analysis; format: physicochemical
Outline: (§3)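 Half-life from incubations at 250 µM in 10 mM potassium phosphate buffer, 37 °C, pH 7.4 or 9.0. Sampling at 3, 6 and 24 h. HPLC of o-phthalaldehyde derivatives with fluorescence detection (ex 338 nm, em 425 nm).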

[10] = Half life in 10 mM potassium phosphate buffer at 250 uM at pH 9 at 37 degC by HPLC analysis; format: physicochemical; outline: as §3
[11] = biological target: T2, Liver carboxylesterase (Sus scrofa, UniProt Q29550); experiment: Prodrug activation assessed as porcine liver carboxylesterase-mediated Sodium Nomega-(beta-D-Galactopyranos-1-yloxy)-L-arginine formation at 500 uM measured up to 150 mins by HPLC analysis; settings: pig, 2.5 h
T2 sequence (Q29550 whole entry): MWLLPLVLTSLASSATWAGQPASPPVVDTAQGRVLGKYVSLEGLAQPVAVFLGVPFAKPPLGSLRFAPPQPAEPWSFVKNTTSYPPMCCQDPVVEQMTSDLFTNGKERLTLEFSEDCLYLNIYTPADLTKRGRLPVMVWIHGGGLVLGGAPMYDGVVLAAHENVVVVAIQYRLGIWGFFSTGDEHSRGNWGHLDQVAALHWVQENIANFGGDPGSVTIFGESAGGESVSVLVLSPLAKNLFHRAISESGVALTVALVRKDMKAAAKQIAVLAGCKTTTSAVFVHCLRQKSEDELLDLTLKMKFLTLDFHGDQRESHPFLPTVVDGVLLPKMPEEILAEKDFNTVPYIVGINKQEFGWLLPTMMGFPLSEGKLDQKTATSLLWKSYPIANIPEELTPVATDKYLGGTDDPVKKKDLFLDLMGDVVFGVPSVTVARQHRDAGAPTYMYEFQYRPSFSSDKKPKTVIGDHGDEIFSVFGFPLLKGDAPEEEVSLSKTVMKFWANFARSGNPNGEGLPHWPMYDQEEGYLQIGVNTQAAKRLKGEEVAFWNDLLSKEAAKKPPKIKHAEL
Outline: (§4)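 Porcine liver carboxylesterase (133 U/mL) plus β-galactosidase (33 U/mL) pre-incubated 3 min at 37 °C in 50 mM triethanolamine pH 7.0. Started with prodrug at 500 µM. Samples at 0–150 min quenched with cold MeOH, centrifuged and analysed by o-phthalaldehyde/fluorescence HPLC. No-enzyme controls included.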

[12] = Prodrug activation assessed as porcine liver carboxylesterase/beta-galactosidase-mediated Nomega-hydroxy-L-arginine formation at 500 uM measured up to 150 mins by HPLC analysis; parameters: species or system Sus scrofa; settings: pig, 2.5 h; outline: as §4
[13] = biological target: T3, Nitric oxide synthase, inducible (Mus musculus) (UniProt P29477); experiment: Substrate activity at recombinant mouse iNOS assessed as increase in NO release incubated for 30 mins in presence of NADPH followed by LDH and sodium pyruvate addition measured after 15 mins by Griess assay
T3 sequence (whole entry): T1 sequence (P29477 whole entry)

[14] = tested on: J774.A1; experiment: Toxicity in mouse […] cells assessed as changes in cell shape up to 1 mM after 2.5 hrs by Hoechst 33342/DAPI/GFP staining based fluorescence microscopic analysis; settings: j774.a1, 2.5 h
Outline: (§5)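 Stained with Hoechst 33342 and DAF-FM-DA, then imaged by automated fluorescence microscopy (about 1000 cells per well). Cell shape, blebbing, apoptosis and cell numbers judged against DPBS++ vehicle controls.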

[15] = tested on: J774.A1; experiment: Toxicity in mouse […] cells assessed as appearance of cell blebbing up to 1 mM after 2.5 hrs by Hoechst 33342/DAPI/GFP staining based fluorescence microscopic analysis; settings: j774.a1, 2.5 h; outline: as §5
[16] = tested on: J774.A1; experiment: Toxicity in mouse […] cells assessed as reduction in cell proliferation up to 1 mM after 2.5 hrs by Hoechst 33342/DAF-FM-DA staining based fluorescence microscopic analysis; settings: j774.a1, 2.5 h; outline: as §5
[17] = tested on: J774.A1; experiment: Toxicity in mouse […] cells assessed as induction of apoptosis up to 1 mM after 2.5 hrs by Hoechst 33342/DAPI/GFP staining based fluorescence microscopic analysis; format: cell-based; settings: j774.a1, 2.5 h; outline: as §5
[18] = biological target: T3, Nitric oxide synthase, inducible (Mus musculus); experiment: Substrate activity at iNOS in LPS-stimulated mouse J744A.1 cells assessed as increase in NO release at 1 mM incubated for 2.5 hrs by Hoechst 33342/DAF-FM-DA staining based fluorescence microscopic analysis; outline: as §1

Compound: CCOC(=O)[C@@H](N)CCCN/C(N)=N/O[C@@H]1O[C@H](COC(C)=O)[C@@H](OC(C)=O)[C@H](OC(C)=O)[C@H]1OC(C)=O.Cl.Cl
Drug metabolism [1]: Metabolite_Notdetected
Drug metabolism [2]: Metabolite_Detected

Compound: CCOC(=O)[C@@H](N)CCCN/C(N)=N/O[C@@H]1O[C@H](CO)[C@H](O)[C@H](O)[C@H]1O.Cl.Cl
half-life at 250 µM [9]: 10 to 12 h
half-life at 250 µM [10]: 10 to 12 h
Drug metabolism [11]: Metabolite_Detected
Drug metabolism [12]: Metabolite_Detected
Drug metabolism [8]: Metabolite_Detected
Drug metabolism [2]: Metabolite_Notdetected

Compound: N=C(NO)NCCC[C@H](N)C(=O)O
Activity [13]: Active
Activity [14]: Non-Toxic
Activity [15]: Non-Toxic
Activity [16]: Non-Toxic
Activity [17]: Non-Toxic
Activity [18]: Active

Compound: CC(=O)OC[C@H]1O[C@@H](O/N=C(\N)NCCC[C@H](N)C(=O)O)[C@H](OC(C)=O)[C@@H](OC(C)=O)[C@H]1OC(C)=O.Cl.Cl
half-life at 250 µM [9]: > 24 h
half-life at 250 µM [10]: > 24 h
Drug metabolism [6]: Metabolite_Notdetected
Drug metabolism [2]: Metabolite_Notdetected

Compound: CC(=O)OC[C@H]1O[C@@H](O/N=C(\N)NCCC[C@H](N)C(=O)O)[C@H](OC(C)=O)[C@@H](OC(C)=O)[C@@H]1OC(C)=O.Cl.Cl
Drug metabolism [1]: Metabolite_Notdetected
Drug metabolism [7]: Metabolite_Detected
Drug metabolism [2]: Metabolite_Detected

Compound: CCOC(=O)[C@@H](N)CCCN/C(N)=N/O[C@@H]1O[C@H](COC(C)=O)[C@H](OC(C)=O)[C@H](OC(C)=O)[C@H]1OC(C)=O.Cl.Cl
Drug metabolism [1]: Metabolite_Notdetected

Other lines, results leading:

Stability [3]: Stable
Stability [4]: Stable
Stability [5]: Stable
Drug metabolism [6]: Metabolite_Detected
Drug metabolism [7]: Metabolite_Detected
Drug metabolism [8]: Metabolite_Detected
Drug metabolism [2]: Metabolite_Notdetected
Compound: N/C(=N\O[C@@H]1O[C@H](CO)[C@H](O)[C@H](O)[C@H]1O)NCCC[C@H](N)C(=O)[O-].[Na+]

Drug metabolism [1]: Metabolite_Notdetected
Drug metabolism [7]: Metabolite_Detected
Drug metabolism [2]: Metabolite_Detected
Compound: N/C(=N\O[C@@H]1O[C@H](CO)[C@@H](O)[C@H](O)[C@H]1O)NCCC[C@H](N)C(=O)[O-].[Na+]

Drug metabolism [1]: Metabolite_Notdetected
Drug metabolism [2]: Metabolite_Detected
Compound: CCOC(=O)[C@@H](N)CCCN/C(N)=N/O[C@@H]1O[C@H](CO)[C@@H](O)[C@H](O)[C@H]1O.Cl.Cl
